HTRA1 inh – inhibitors of human serine peptidase HTRA1; hit rate 0.5% among 340,000; recombinant HTRA1, FP-rhodamine activity-based probe, fluorescence polarization; inhibition, % at 5.96 µM; in the data active means inhibition above about 36%
TCR-CD3 inh – inhibitors of human TCR-CD3 interaction; TAMRA-labeled TCR probe fluorescence, biochemical; inhibition, % at 9.4 µM; hit rate 0.37% among 360,000; AID 651800; in the data active means inhibition above about 19%;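 further: recombinant mutant TCR 2C K166C tagged with TAMRA read by polarization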
PRMT1 FP inh – PRMT1 (human) inhibition, primary screen | hit rate 1.3% among 370,000 | recombinant PRMT1, activity-based probe fluorescence polarization | Q99873 | inhibition, % at 2.79 µM;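 active means inhibition above about 21% made by adding two undisclosed values, limit read from the data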
SIAE inh – blocks human sialic acid acetylesterase; Q9HAT2; inhibition, % at 9.66 µM; hit rate 0.69% among 370,000; SIAE FP-Rh probe binding, fluorescence polarization;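 active means inhibition above a cutoff: mean of compounds within the control limits plus 3 SD of those, cut at about 17% in these data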
mABHD4 FP – inhibits mouse alpha/beta hydrolase domain 4 | Q8VD66 | purified mABHD4, FP-Rh probe fluorescence polarization | inhibition, % at 8.92 µM | hit rate 0.54% among 370,000 | AID 720543;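 active means inhibition exceeding the mean over every tested compound plus 3 SD, cut at about 30% in these data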
Target sequence (Q8VD66 whole entry, looked up, the tested form may be a part): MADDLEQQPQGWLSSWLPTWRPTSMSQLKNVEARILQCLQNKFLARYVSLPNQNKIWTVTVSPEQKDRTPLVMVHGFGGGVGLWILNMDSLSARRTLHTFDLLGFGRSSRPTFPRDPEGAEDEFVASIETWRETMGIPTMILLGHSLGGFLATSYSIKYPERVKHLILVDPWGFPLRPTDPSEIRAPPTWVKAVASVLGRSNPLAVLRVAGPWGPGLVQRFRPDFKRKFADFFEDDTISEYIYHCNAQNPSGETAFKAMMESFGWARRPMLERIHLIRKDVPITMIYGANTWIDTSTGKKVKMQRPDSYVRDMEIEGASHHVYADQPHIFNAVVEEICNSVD
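Assay system: Wild-type mouse ABHD4 protein | Medium: HEPES pH 7.0 buffer, 150 mM NaCl, 0.01% Pluronic F-127 | Incubation: Enzyme–compound pre-incubation 45 min, then probe 60 min, both 25 °C | Technique: Fluorescence polarization with parallel and perpendicular emission, 525/598 nm | Evaluation: % inhibition of FP-Rh probe binding versus controls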
HTRA1 inh conf – confirmation of human HTRA1 inhibitors. recombinant HTRA1, FP-rhodamine activity-based probe, fluorescence polarization. hit rate 66% among 1,600. AID 540248. inhibition, % at 5.96 µM. shares compounds with HTRA1 inh;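 active means mean inhibition over three repeats above a set limit taken from the earlier primary screen, cut at about 37% in these data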;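 further: inhibitors block probe binding so polarization drops and inhibition rises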
Numbers stand for hits; - = inactive; . = no result shown. In the library only some 2.6% were active in any assay of this set; here they are far more common.

SMILES | HTRA1 inh | TCR-CD3 inh | PRMT1 FP inh | SIAE inh | mABHD4 FP | HTRA1 inh conf
CCCC(=O)NC(c1ccc(C(C)C)cc1)c1ccc2cccnc2c1O (stereo unspecified) | 52.0 | - | - | - | - | 54.3
CC(C)(C)c1cc[n+](-c2[nH]c(=O)sc2/C=N/NC(=O)c2ccccc2[O-])cc1 | - | - | - | - | - | .
CC(C)N=c1scc(-c2ccco2)n1/N=C/c1ccc(O)c(O)c1 | 67.4 | - | - | - | 36.3 | 57.8
O=C(NCc1ccc(C(F)(F)F)cc1)c1ccc(-c2ccc(F)c(F)c2)c2ccoc12 | . | - | - | - | - | .
COc1cc(NC(C)CCc2ccccc2)cc(OC)c1OC (stereo unspecified) | 39.5 | - | - | - | - | -
CN1CCN(CC(=O)N2CCn3c4c(c5cc(C6CCCCC6)ccc53)CCCC42)CC1 (stereo unspecified) | 41 | . | . | . | . | 54
O=C(O)C1Nc2ccc(Br)cc2C2C=CCC12 (stereo unspecified) | 74.7 | . | . | . | . | 68.8
COc1cc(CNc2cccc3c2S(=O)(=O)N([C@H](C)c2ccccc2)C[C@@H](COCc2ccccc2)O3)cc(OC)c1OC | . | - | - | - | - | .
O=C(Oc1c(CN2CCOCC2)cc(Cl)c2cccnc12)c1ccccc1 | 36.7 | - | - | - | - | -
Cc1nc(N)sc1N=Nc1ccccc1C(F)(F)F | 40.0 | - | - | - | - | -
O=C(N/N=C/c1ccoc1)c1ccccc1 | - | - | - | - | - | .
Cc1ccc(/C=C2\SC(=S)N(/N=C/c3cc([N+](=O)[O-])ccc3O)C2=O)o1 | 49 | . | . | . | . | 39
CCOC(=O)CN1C(=O)S/C(=C\c2ccc3c(c2)OCO3)C1=O | - | - | - | - | - | .
COc1ccc(N=C2NC(=O)/C(=C\C=C\c3ccco3)S2)cc1 | 38.4 | - | - | - | - | -
CCOc1ccc(NC(=O)CN(C)C(=O)C2=COCCO2)cc1OCC | - | - | - | - | - | .
COc1cccc(C(=O)N2CCC(n3nccc3NC(=O)CCOc3ccccc3)CC2)c1 | - | - | - | - | - | .
CN1CCN(C(c2ccc(Cl)cc2)c2cc(Cl)c3cccnc3c2O)CC1 (stereo unspecified) | 43.4 | - | - | - | - | 86.8
O=C(COc1ccc(S(=O)(=O)N2CCCCC2)cc1Cl)N1CCCC1 | - | - | - | - | - | .
NC(=O)C1Cc2ccccc2CN1S(=O)(=O)c1ccc(Cl)s1 (stereo unspecified) | - | - | - | - | - | .
Oc1ccc(Br)cc1/C=N/n1c(-c2ccccc2)n[nH]c1=S | - | - | - | - | - | .
CN(CC(=O)Nc1ccccc1Br)C(=O)c1cc([N+](=O)[O-])ccc1N1CCOCC1 | 91.7 | - | - | - | - | -
CCCCCCCCCCCCCCCCn1cc[n+](CC(C)=O)c1 | 72.0 | . | . | . | . | 85.6
O=C(CSc1nc2ccccc2c(=O)n1-c1ccccc1F)Nc1ccc2c(c1)CCC2 | - | - | - | - | - | .
O=C(O)C1Nc2c(Cl)cc(Cl)cc2C2C=CCC12 (stereo unspecified) | 55.1 | . | . | . | . | 49.4
NS(=O)(=O)c1ccc(NC(NC(=O)c2cccnc2)C(Cl)(Cl)Cl)cc1 (stereo unspecified) | - | - | - | - | - | .
SMILES | HTRA1 inh | TCR-CD3 inh | PRMT1 FP inh | SIAE inh | mABHD4 FP | HTRA1 inh conf
O=C(N1CCC(n2nc(-c3ccccc3)oc2=O)CC1)C1(c2ccccc2)CC1 | - | . | . | . | . | .
Cc1nc(N)sc1-c1csc(Nc2ccc(Cl)cn2)n1 | 42 | - | - | - | - | 37
COc1ccc(C=NNc2ccc(S(=O)(=O)Nc3ccccc3C(=O)O)cc2[N+](=O)[O-])c(OC)c1 | 47 | . | . | . | . | 39
COc1ccc(C(O)c2nc(-c3cccc(F)c3)cs2)cc1 (stereo unspecified) | . | - | - | - | - | .
C=CCN1[C@@H](C)[C@H](c2ccccc2)Oc2cccc(NCC(C)C)c2S1(=O)=O | . | - | - | - | - | .
COc1ccc(OC)c(C2C3CN(C(C)C)CC=C3C(C#N)=C(N)C2(C#N)C#N)c1 (stereo unspecified) | - | - | - | - | - | .
Cc1[nH]c2ccccc2c1C(=O)COC(=O)c1nccnc1N | - | - | - | - | - | .
NC1(N2SC(S)=C3CCCC=C32)CCCCC1 | . | - | - | - | - | .
Cn1nccc1C(=O)N/N=C/c1c(O)ccc2ccccc12 | 54.6 | - | - | - | - | 54.2
O=C(NCSc1ccccc1)c1ccccc1 | - | - | - | - | - | .
COc1ccc(C)cc1Nc1nc(-c2c[nH]c3ccccc23)cs1 | 43 | - | - | - | - | -

From PubChem
